Assay results as given in ChEMBL document CHEMBL1153602, “Photochemical electrocyclisation of 3-vinylindoles to pyrido[2,3-a]-, pyrido[4,3-a]- and thieno[2,3-a]-carbazoles: design, synthesis, DNA binding and antitumor cell cytotoxicity” (2009).
Activity calls are given as the source filed them. The rule behind the calls is not given here.

Legend:
HT-29 [1] = experiment: Cell cycle arrest in human HT-29 cells assessed as accumulation at G2/M phase after 24 hrs using PI staining by flow cytometry; format: functional, cell-based
Outline: (§1)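 HT-29 cells, 3×10^5 per sample in exponential growth, were exposed to graded drug concentrations for 24 h. Cells were then trypsinised, fixed in 70% ethanol and stained 30 min in the dark with propidium iodide (50 µg/ml) plus RNase (100 µg/ml). DNA content was measured by flow cytometry, quantifying cell-cycle phases and the sub-G1 fraction.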

HT-29 [2] = experiment: Growth inhibition of human HT-29 cells by MTS assay; format: functional
Outline: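 HT-29 cells, 3×10^3 per well, were seeded 24 h before treatment with compound at 1 nM–100 µM, run as 3 series of duplicate or triplicate points. After 72 h at 37 °C, MTS tetrazolium was added for 2 h and absorbance read at 492 nm. GC50 is the concentration halving cell number versus untreated control wells.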

Calf thymus DNA [3] = experiment: Binding affinity to calf thymus DNA assessed as change in melting temperature at a compound to DNA molar ratio of 0.1 by UV-vis spectroscopy; format: nucleic-acid assay; conditions: Bos taurus
Outline: (§2)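 UV absorbance of DNA at 260 nm recorded every minute from 20 to 100 °C, ramping 1 °C/min in a thermostated quartz cell. Tm is taken as the midpoint of the hyperchromic transition. ΔTm = Tm(DNA+drug) − Tm(DNA alone). Calf-thymus DNA or poly(dAdT)2 was used at DNA/drug ratios from 0.1 to 1.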

Calf thymus DNA [4] = experiment: Binding affinity to calf thymus DNA assessed as change in melting temperature at a compound to DNA molar ratio of 0.25 by UV-vis spectroscopy; format: nucleic-acid assay; conditions: Bos taurus; outline: as §2
Calf thymus DNA [5] = experiment: Binding affinity to calf thymus DNA assessed as change in melting temperature at a compound to DNA molar ratio of 0.5 by UV-vis spectroscopy; format: nucleic-acid assay; conditions: Bos taurus; outline: as §2
Calf thymus DNA [6] = experiment: Binding affinity to calf thymus DNA assessed as change in melting temperature at a compound to DNA molar ratio of 1 by UV-vis spectroscopy; format: nucleic-acid assay; conditions: Bos taurus; outline: as §2
Nucleic Acid [7] = experiment: Binding affinity to poly(dA).poly(dT) duplex DNA assessed as change in thermal melting temperature at compound to DNA ratio of 0.1 by UV-vis spectroscopy; format: nucleic-acid assay
Nucleic Acid [8] = experiment: Binding affinity to poly(dA).poly(dT) duplex DNA assessed as change in thermal melting temperature at compound to DNA ratio of 0.25 by UV-vis spectroscopy; format: nucleic-acid assay
Nucleic Acid [9] = experiment: Binding affinity to poly(dA).poly(dT) duplex DNA assessed as change in thermal melting temperature at compound to DNA ratio of 0.5 by UV-vis spectroscopy; format: nucleic-acid assay
Nucleic Acid [10] = experiment: Binding affinity to poly(dA).poly(dT) duplex DNA assessed as change in thermal melting temperature at compound to DNA ratio of 1 by UV-vis spectroscopy; format: nucleic-acid assay
Calf thymus DNA [11] = experiment: Binding affinity to calf thymus DNA assessed as positive dichroic signal at phosphate/drug ratio of 1.2 by circular dichroism spectra; format: nucleic-acid assay; conditions: Bos taurus
Outline: (§3)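 Circular dichroism of drug at […] in 1 ml of 1 mM sodium cacodylate, pH 7.0, with or without CT-DNA at 10–200 µM. Phosphate/compound ratio ran from 0.4 to 8. The induced CD signal in the ligand absorption region was recorded.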

Nucleic Acid [12] = experiment: Binding affinity to pBS 117bp DNA by DnaseI footprinting assay; format: nucleic-acid assay
Outline: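 Ligand and fragment were pre-incubated 15 min at 37 °C, then digested with DNase I at 0.001 unit/ml in 20 mM NaCl, 2 mM MgCl2, 2 mM MnCl2, pH 7.3. Products were resolved on a denaturing 8% polyacrylamide/8 M urea gel, with a G-track marker.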

Calf thymus DNA [13] = experiment: Binding affinity to calf thymus DNA assessed as quenching constant up 80 uM by fluorescence spectroscopy; format: nucleic-acid assay; conditions: Bos taurus
Outline: (§4)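 Drug at a fixed 20 µM in 1 ml BPE buffer in a 10 mm quartz cuvette, titrated with CT-DNA at 10–200 µM base pairs. Excitation was set at each compound's own wavelength (276–319 nm). Constants came from Stern–Volmer plots of F0/F against CT-DNA concentration, with the slope taken as Ksv.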

Calf thymus DNA [14] = experiment: Binding affinity to calf thymus DNA assessed as positive dichroic signal at phosphate/drug ratio of 4.8 by circular dichroism spectra; format: nucleic-acid assay; conditions: Bos taurus; outline: as §3
HT-29 [15] = experiment: Cell cycle arrest in human HT-29 cells assessed as accumulation at S phase after 24 hrs using PI staining by flow cytometry; format: functional, cell-based; outline: as §1
Calf thymus DNA [16] = experiment: Binding affinity to calf thymus DNA assessed as quenching constant by fluorescence spectroscopy; format: nucleic-acid assay; conditions: Bos taurus; outline: as §4
Calf thymus DNA [17] = experiment: Binding affinity to calf thymus DNA assessed as negative dichroic signal at phosphate/drug ratio by circular dichroism spectra; format: nucleic-acid assay; conditions: Bos taurus; outline: as §3
Calf thymus DNA [18] = experiment: Binding affinity to calf thymus DNA assessed as positive dichroic signal at phosphate/drug ratio by circular dichroism spectra; format: nucleic-acid assay; conditions: Bos taurus; outline: as §3

GI50 (HT-29 [2]) | ΔTm (Calf thymus DNA [3]) | ΔTm (Calf thymus DNA [4]) | ΔTm (Calf thymus DNA [5]) | ΔTm (Calf thymus DNA [6]) | ΔTm (Nucleic Acid [7]) | ΔTm (Nucleic Acid [8]) | ΔTm (Nucleic Acid [9]) | ΔTm (Nucleic Acid [10]) | Activity (Calf thymus DNA [11]) | Activity (Nucleic Acid [12]) | KSV (Calf thymus DNA [13]) | Activity (Calf thymus DNA [14]) | KSV (Calf thymus DNA [16]) | Activity (Calf thymus DNA [17]) | Activity (Calf thymus DNA [18]) | SMILES | Activity (HT-29 [1]) | Activity (HT-29 [15])
14 µM | 1.1 °C | 1.5 °C | 5.1 °C | 7.9 °C | 2.8 °C | 6.2 °C | 13.6 °C | 8.8 °C | Active | Active |  |  |  |  |  | CN(C)CCNC(=O)c1cc2c3cccc(Cl)c3[nH]c2c2ncccc12 | Active | 
10.8 µM | 0 °C | 1.5 °C | 4.4 °C | 5.8 °C | 5.9 °C | 11.9 °C | 16.4 °C | 20.9 °C |  | Active | 2.65 ×10⁴ /M |  |  |  |  | CN(C)CCCNC(=O)c1cc2c3ccccc3[nH]c2c2sccc12 |  | 
4.49 µM | 2.6 °C | 5 °C | 10.4 °C | 13.8 °C | 9.7 °C | 17.6 °C | 23.6 °C | 29.8 °C |  | Active |  | Active |  |  |  | CN(C)CCCNC(=O)c1cc2c3cccc(Cl)c3[nH]c2c2ncccc12 | Active | 
1.08 µM | 5.3 °C | 7.9 °C | 11.2 °C | 15.1 °C | 11.6 °C | 18.9 °C | 24.7 °C | 29.6 °C |  | Active |  |  | 6.72 ×10³ /M | Active | Active | CN(C)CCNC(=O)c1cc2c3cc(Cl)ccc3[nH]c2c2ccncc12 |  | Active
